Laboratory results as given in ChEMBL document CHEMBL4229473, “Discovery of novel leucyladenylate sulfamate surrogates as leucyl-tRNA synthetase (LRS)-targeted mammalian target of rapamycin complex 1 (mTORC1) inhibitors” (Bioorg Med Chem, 2018).
Calls of active or inactive are those of the source. No cut-off for these calls is given here.

Columns and labels:
[1] = molecular target: Leucine--tRNA ligase, cytoplasmic (Homo sapiens) (UniProt Q9P2J5); test: Inhibition of LRS-mediated mTORC1 activation in HEK293 cells assessed as decrease in leucine-induced S6K phosphorylation at T389 at 200 uM treated prior to leucine induction measured after 10 mins by Western blot method; type: cell-based
Procedure, shortened: (§1)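 HEK293 cells were pretreated at one fixed level: test agents at 200 μM, rapamycin at 100 nM or leucinol at 800 μM. mTORC1 was then activated by adding leucine for 10 min. Lysates were Western blotted for phospho-S6K, total S6K, LRS, mTOR and phospho-mTOR.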

[2] = molecular target: Leucine--tRNA ligase, cytoplasmic (Homo sapiens) (UniProt Q9P2J5); test: Inhibition of LRS-mediated mTORC1 activation in HEK293 cells assessed as decrease in leucine-induced S6K phosphorylation at T389 at 100 uM treated prior to leucine induction measured after 10 mins by Western blot method; type: cell-based
Procedure, shortened: (§2)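 Dose-dependent series in HEK293 cells. Compounds were given as pretreatment at several concentrations, then leucine was added for 10 min to activate mTORC1. Western blots were probed for phospho-S6K, S6K, LRS, mTOR and phospho-mTOR.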

HEK293 [3] = test: Effect on S6K expression in HEK293 cells at 20 to 200 uM treated prior to leucine addition measured after 10 mins by Western blot method; type: functional, cell-based; conditions: Homo sapiens; procedure, shortened: as §2
HEK293 [4] = test: Effect on LRS expression in HEK293 cells at 20 to 200 uM treated prior to leucine addition measured after 10 mins by Western blot method; type: functional, cell-based; conditions: Homo sapiens; procedure, shortened: as §2
HEK293 [5] = test: Effect on mTOR expression in HEK293 cells at 20 to 200 uM treated prior to leucine addition measured after 10 mins by Western blot method; type: functional, cell-based; conditions: Homo sapiens; procedure, shortened: as §2
[6] = molecular target: Serine/threonine-protein kinase mTOR (Homo sapiens) (UniProt P42345); test: Inhibition of mTOR phosphorylation in HEK293 cells at 20 to 200 uM treated prior to leucine addition measured after 10 mins by Western blot method; type: cell-based; procedure, shortened: as §2
[7] = molecular target: Leucine--tRNA ligase, cytoplasmic (Homo sapiens) (UniProt Q9P2J5); test: Inhibition of LRS aminooleucylation in HEK293 cells assessed as residual activity; type: cell-based
A549 = test: Cytotoxicity against human A549 cells assessed as growth inhibition after 72 hrs by SRB assay; type: functional, cell-based; conditions: A549, 72 h
Procedure, shortened: (§3)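 Growth-inhibition IC50 values in a panel of cancer lines: A549 (lung), HCT116 (colon), K562 (leukemia), MDA-MB-231 (breast), SK-Hep-1 (liver) and SNU638 (stomach), plus MRC5 (described as normal lung epithelial cells). Etoposide was run in parallel as the positive control.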

HCT-116 = test: Cytotoxicity against human HCT116 cells assessed as growth inhibition after 72 hrs by SRB assay; type: functional, cell-based; conditions: HCT-116, 72 h; procedure, shortened: as §3
K562 = test: Cytotoxicity against human K562 cells assessed as growth inhibition after 72 hrs by SRB assay; type: functional, cell-based; conditions: K562, 72 h; procedure, shortened: as §3
MDA-MB-231 = test: Cytotoxicity against human MDA-MB-231 cells assessed as growth inhibition after 72 hrs by SRB assay; type: functional, cell-based; conditions: MDA-MB-231, 72 h; procedure, shortened: as §3
SK-HEP1 = test: Cytotoxicity against human SKHEP1 cells assessed as growth inhibition after 72 hrs by SRB assay; type: functional, cell-based; conditions: SK-HEP1, 72 h; procedure, shortened: as §3
SNU-638 = test: Cytotoxicity against human SNU638 cells assessed as growth inhibition after 72 hrs by SRB assay; type: functional, cell-based; conditions: SNU-638, 72 h; procedure, shortened: as §3
MRC5 = test: Cytotoxicity against human MRC5 cells assessed as growth inhibition after 72 hrs by SRB assay; type: cell-based; conditions: MRC5, 72 h; procedure, shortened: as §3
HEK293 [8] = test: Effect on S6K expression in HEK293 cells at 200 uM treated prior to leucine addition measured after 10 mins by Western blot method; type: functional, cell-based; conditions: Homo sapiens; procedure, shortened: as §1
HEK293 [9] = test: Effect on LRS expression in HEK293 cells at 200 uM treated prior to leucine addition measured after 10 mins by Western blot method; type: functional, cell-based; conditions: Homo sapiens; procedure, shortened: as §1
HEK293 [10] = test: Effect on mTOR expression in HEK293 cells at 200 uM treated prior to leucine addition measured after 10 mins by Western blot method; type: functional, cell-based; conditions: Homo sapiens; procedure, shortened: as §1
[11] = molecular target: Serine/threonine-protein kinase mTOR (Homo sapiens) (UniProt P42345); test: Inhibition of mTOR phosphorylation in HEK293 cells at 200 uM treated prior to leucine addition measured after 10 mins by Western blot method; type: cell-based; procedure, shortened: as §1
[12] = molecular target: Leucine--tRNA ligase, cytoplasmic (Homo sapiens) (UniProt Q9P2J5); test: Inhibition of LRS-mediated mTORC1 activation in HEK293 cells assessed as decrease in leucine-induced S6K phosphorylation at T389 at 800 uM treated prior to leucine induction measured after 10 mins by Western blot method; type: cell-based; procedure, shortened: as §1
[13] = molecular target: Leucine--tRNA ligase, cytoplasmic (Homo sapiens) (UniProt Q9P2J5); test: Inhibition of LRS-mediated mTORC1 activation in HEK293 cells assessed as decrease in leucine-induced S6K phosphorylation at T389 treated prior to leucine induction measured after 10 mins by Western blot method; type: cell-based; procedure, shortened: as §2
[14] = molecular target: Leucine--tRNA ligase, cytoplasmic (Homo sapiens) (UniProt Q9P2J5); test: Inhibition of LRS-mediated mTORC1 activation in HEK293 cells assessed as decrease in leucine-induced S6K phosphorylation at T389 at 100 nM treated prior to leucine induction measured after 10 mins by Western blot method; type: cell-based; procedure, shortened: as §1

Sequence of Leucine--tRNA ligase, cytoplasmic (Homo sapiens) (Q9P2J5 whole entry, looked up): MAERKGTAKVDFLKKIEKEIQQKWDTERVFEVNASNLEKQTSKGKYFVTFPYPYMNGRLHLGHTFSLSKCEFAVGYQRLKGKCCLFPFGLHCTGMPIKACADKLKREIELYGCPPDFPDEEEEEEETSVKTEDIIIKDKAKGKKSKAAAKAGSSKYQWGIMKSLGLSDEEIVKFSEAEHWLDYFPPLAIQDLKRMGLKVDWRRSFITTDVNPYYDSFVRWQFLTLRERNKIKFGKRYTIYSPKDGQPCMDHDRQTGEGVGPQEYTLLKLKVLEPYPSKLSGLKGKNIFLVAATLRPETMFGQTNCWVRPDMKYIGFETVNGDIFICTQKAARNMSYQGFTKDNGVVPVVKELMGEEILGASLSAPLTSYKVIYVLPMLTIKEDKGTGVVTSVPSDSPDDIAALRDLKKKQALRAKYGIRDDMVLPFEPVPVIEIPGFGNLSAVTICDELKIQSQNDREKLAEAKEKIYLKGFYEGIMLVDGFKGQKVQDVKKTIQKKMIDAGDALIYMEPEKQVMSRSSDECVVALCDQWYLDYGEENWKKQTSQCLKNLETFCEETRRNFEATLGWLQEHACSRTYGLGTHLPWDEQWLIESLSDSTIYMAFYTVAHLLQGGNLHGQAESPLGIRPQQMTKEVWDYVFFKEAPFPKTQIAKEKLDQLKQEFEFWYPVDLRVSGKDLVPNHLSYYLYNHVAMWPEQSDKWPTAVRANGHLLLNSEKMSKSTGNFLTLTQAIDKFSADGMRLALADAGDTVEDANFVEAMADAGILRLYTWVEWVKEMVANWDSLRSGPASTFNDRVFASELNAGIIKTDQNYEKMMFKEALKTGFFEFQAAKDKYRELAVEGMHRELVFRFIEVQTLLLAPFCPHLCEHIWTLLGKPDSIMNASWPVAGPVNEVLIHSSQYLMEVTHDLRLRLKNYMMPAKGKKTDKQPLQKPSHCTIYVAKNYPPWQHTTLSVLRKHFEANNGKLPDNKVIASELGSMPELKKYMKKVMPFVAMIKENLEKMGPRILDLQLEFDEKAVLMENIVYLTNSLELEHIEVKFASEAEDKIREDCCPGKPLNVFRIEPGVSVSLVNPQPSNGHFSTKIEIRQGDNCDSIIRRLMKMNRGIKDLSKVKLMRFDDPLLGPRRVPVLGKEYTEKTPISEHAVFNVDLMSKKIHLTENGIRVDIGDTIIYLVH

Structure (SMILES)	inhibition [1]	Activity (HEK293 [3])	Activity (HEK293 [4])	Activity (HEK293 [5])	inhibition [6]	IC50 (A549) [µM]	IC50 (HCT-116) [µM]	IC50 (K562) [µM]	IC50 (MDA-MB-231) [µM]	IC50 (SK-HEP1) [µM]	IC50 (SNU-638) [µM]	IC50 (MRC5) [µM]	Activity (HEK293 [8])	Activity (HEK293 [9])	Activity (HEK293 [10])	inhibition [11]	further results
COc1cc2ncnc(Nc3ccc(F)c(Cl)c3)c2cc1OCCNC(=O)[C@@H](N)CC(C)C	Active	inactive	inactive	inactive	inactive	2.79	4.24	3.83	4.59	2.21	2.97	> 20					inhibition [2]: inactive; Activity [7]: > 70%
COc1cc2ncnc(Nc3ccc(F)c(Cl)c3)c2cc1OC(=O)[C@@H](O)CC(C)C	inactive												inactive	inactive	inactive	inactive	
COc1cc2ncnc(Nc3ccc(F)c(Cl)c3)c2cc1OS(=O)(=O)NC(=O)[C@@H](N)CC(C)C	Active												inactive	inactive	inactive	inactive	
COc1cc2ncnc(Nc3ccc(F)c(Cl)c3)c2cc1OCCOC(=O)[C@@H](N)CC(C)C	Active	inactive	inactive	inactive	inactive	3.59	3.97	4.01	3.65	1.94	3.86	1.87					inhibition [2]: Active
COc1cc2ncnc(Nc3ccc(F)c(Cl)c3)c2cc1OCCNC(=O)[C@@H](O)CC(C)C	Active												inactive	inactive	inactive	inactive	
COc1cc2ncnc(Nc3ccc(F)c(Cl)c3)c2cc1OC(=O)[C@@H](N)CC(C)C	inactive												inactive	inactive	inactive	inactive	
CC(C)C[C@H](N)CO																	inhibition [12]: Active
COc1cc2ncnc(Nc3ccc(F)c(Cl)c3)c2cc1OCCOS(=O)(=O)NC(=O)[C@@H](N)CC(C)C	inactive												inactive	inactive	inactive	inactive	
COc1cc2ncnc(Nc3ccc(F)c(Cl)c3)c2cc1OCCOS(=O)(=O)NC(=O)[C@@H](O)CC(C)C	inactive												inactive	inactive	inactive	inactive	
COc1cc2ncnc(Nc3ccc(F)c(Cl)c3)c2cc1OS(=O)(=O)NC(=O)[C@@H](O)CC(C)C	Active	inactive	inactive	inactive	inactive	4.38	4.04	4.1	6.23	3.3	4.94	18.8					inhibition [13]: Dose-dependent effect; Activity [7]: > 70%
CO[C@H]1C[C@@H]2CC[C@@H](C)[C@@](O)(O2)C(=O)C(=O)N2CCCC[C@H]2C(=O)O[C@H]([C@H](C)C[C@@H]2CC[C@@H](O)[C@H](OC)C2)CC(=O)[C@H](C)/C=C(\C)[C@@H](O)[C@@H](OC)C(=O)[C@H](C)C[C@H](C)/C=C/C=C/C=C/1C																	inhibition [14]: Active
COc1cc2ncnc(Nc3ccc(F)c(Cl)c3)c2cc1OCCOC(=O)[C@@H](O)CC(C)C		inactive	inactive	inactive	inactive	3.16	3.12	3.89	2.05	1.39	3.41	1.12					inhibition [13]: Dose-dependent effect; Activity [7]: > 70%
